Test results published in ChEMBL document CHEMBL3603782, “Antimalarial benzoheterocyclic 4-aminoquinolines: Structure-activity relationship, in vivo evaluation, mechanistic and bioactivation studies” (Bioorg Med Chem, 2015).
pIC50: −log10 of the molar value.

Legend:
[1] = Metabolic stability in human liver microsomes assessed as compound remaining at […] after 30 mins by HPLC-MS/MS analysis in presence of NADPH; type: ADME; conditions: read-out: Stability
CHO = test: Cytotoxicity against CHO cells by MTT assay; type: cell-based; conditions: Cricetulus griseus
Outline: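 CHO cells, MTT assay. Stocks 20 mg/mL in DMSO, diluted in complete medium; undissolved samples tested as suspensions. Emetine served as reference (10-fold dilutions, 6 concentrations, lowest 0.001 µg/mL). IC50 derived from full dose–response curves by non-linear fitting.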

[2] = Inhibition of beta haematin formation after 5 to 6 hrs by pyridine-ferrichrome method; type: physicochemical
Outline: (§1)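 Modified β-haematin inhibition assay. Compounds from DMSO stocks, 0–1000 µM final, in duplicate. NP-40 added (30.55 µM). Haematin suspension added to give 0.5 M acetate pH 4.8 and 100 µM haematin, then incubated 5–6 h at 37 °C. Free haeme detected with pyridine/H2O/acetone/0.2 M HEPES pH 7.4 reagent (final pyridine ~5% v/v) plus acetone, and absorbance read.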

Plasmodium falciparum [3] = test: Antiplasmodial activity against multidrug-resistant Plasmodium falciparum K1 infected in human erythrocytes after 48 hrs by [3H]-hypoxanthine incorporation assay; type: functional, organism-based
Outline: (§2)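 Modified [3H]-hypoxanthine incorporation assay against P. falciparum NF54 (sensitive) and K1 (multidrug-resistant). Values are means of ≥2 or ≥3 independent experiments. The resistance index is the K1 IC50 divided by the NF54 IC50.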

[4] = Metabolic stability in BALB/c mouse liver microsomes assessed as compound remaining at […] after 30 mins by HPLC-MS/MS analysis in presence of NADPH; type: ADME; conditions: read-out: Stability
Plasmodium falciparum [5] = test: Antiplasmodial activity against chloroquine-sensitive Plasmodium falciparum NF54 infected in human erythrocytes after 48 hrs by [3H]-hypoxanthine incorporation assay; type: functional, organism-based; outline: as §2
Plasmodium falciparum [6] = test: Resistance index, ratio of IC50 for multidrug-resistant Plasmodium falciparum K1 to IC50 for chloroquine-sensitive Plasmodium falciparum NF54; type: functional; outline: as §2
[7] = Selectivity index, ratio of IC50 for CHO cells to IC50 for chloroquine-sensitive Plasmodium falciparum NF54; type: toxicity, cell-based; conditions: hamster, read-out: Ratio IC50
[8] = Lipophilicity, log P of the compound; type: physicochemical; conditions: octanol/water
Plasmodium falciparum [9] = test: Resistance index, ratio of IC50 for multidrug-resistant Plasmodium falciparum K1 to IC50 for Plasmodium falciparum W2; type: functional
[10] = Stability of the compound by methoxylamine trapping method; type: physicochemical
[11] = Stability of the compound by potassium cyanide trapping method; type: physicochemical
[12] = Drug metabolism assessed as ratio of sum of compound adduct peak area to clozapine adduct peak area by GSH trapping method; type: physicochemical
[13] = Inhibition of beta haematin formation at 1000 uM after 5 to 6 hrs by pyridine-ferrichrome method; type: physicochemical; outline: as §1
Plasmodium berghei [14] = test: Antimalarial activity against GFP-transfected Plasmodium berghei ANKA infected in mouse assessed as mean survival days at 50 mg/kg, po qd administered for 4 days; type: functional
Outline: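 Mice (n = 3) infected with GFP-transfected P. berghei ANKA. Compound given orally, dissolved in a vehicle containing ethanol and diluted 10× with water. Multi-dose arms were dosed once daily on four consecutive days (4, 24, 48, 72 h post-infection). Parasitaemia was measured by flow cytometry, detection limit 0.1%. Activity is % reduction relative to controls. Survival was followed for 30 days.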

Plasmodium berghei [15] = test: Antimalarial activity against GFP-transfected Plasmodium berghei ANKA infected in mouse assessed as reduction in parasitemia at 50 mg/kg, po qd administered for 4 days measured on day 4 post last dose by flow cytometric analysis relative to control; type: functional; design: scale not given: the % may be the effect or the level left

Compound | pIC50 (CHO) | pIC50 [2] | pIC50 (Plasmodium falciparum [3]) | pIC50 (Plasmodium falciparum [5]) | Ratio IC50 (Plasmodium falciparum [6]) | selectivity ratio [7] | logP [8] | also measured
CCN(CC)CCNc1nc2cc(Nc3ccnc4cc(Cl)ccc34)ccc2o1 | 4.94 | 3.61 | 7.38 | 7.96 | 3.82 | 1040 | – | remaining at 0.5 h [1]: 78%; remaining at 0.5 h [4]: 74%
O=C1CCCN1CCCNc1nc2cc(Nc3ccnc4cc(Cl)ccc34)ccc2o1 | 4.53 | 4.01 | 6.11 | 5.73 | 0.41 | 15.8 | 2.88 | –
CCNc1nc2cc(Nc3ccnc4cc(Cl)ccc34)ccc2[nH]1 | – | – | – | – | – | – | – | Ratio IC50 (Plasmodium falciparum [9]): 0.5; Stability [10]: Unstable; Stability [11]: Unstable
Clc1ccc2c(Nc3ccc4sc(NCCN5CCCCC5)nc4c3)ccnc2c1 | – | – | – | – | – | – | – | Ratio IC50 (Plasmodium falciparum [9]): 0.54; Ratio [12]: 0.88
O=[N+]([O-])c1ccc2oc(NCc3ccccn3)nc2c1 | – | – | < 4.70 | < 4.70 | – | – | – | inhibition (INH) [13]: Not Active
CN(C)CCCNc1nc2cc([N+](=O)[O-])ccc2o1 | – | – | 4.96 | < 4.70 | – | – | – | inhibition (INH) [13]: Not Active
Clc1cccc(CNc2nc3cc(Nc4ccnc5cc(Cl)ccc45)ccc3o2)c1 | 4.59 | 4.57 | 6.65 | 6.91 | 1.8 | 207 | 5.7 | –
CCN(CC)CCNc1nc2cc(Nc3ccnc4cc(Cl)ccc34)ccc2[nH]1 | – | – | – | – | – | – | – | Ratio IC50 (Plasmodium falciparum [9]): 4.14
Clc1ccc2c(Nc3ccc4[nH]c(NCCN5CCCCC5)nc4c3)ccnc2c1 | – | – | – | – | – | – | – | Ratio IC50 (Plasmodium falciparum [9]): 0.02
O=[N+]([O-])c1ccc2oc(N3CCN(c4ccccc4)CC3)nc2c1 | – | – | < 4.70 | < 4.70 | – | – | – | inhibition (INH) [13]: Not Active
CN(C)CCCNc1nc2cc(Nc3ccnc4cc(Cl)ccc34)ccc2o1 | 4.90 | 3.76 | 6.83 | 7.72 | 7.84 | 665 | 3.44 | remaining at 0.5 h [1]: 78%; remaining at 0.5 h [4]: 44%
Clc1ccc2c(Nc3ccc4oc(NCc5cccnc5)nc4c3)ccnc2c1 | 3.78 | 4.00 | 6.15 | 6.51 | 2.28 | 532 | 4.68 | –
CN1CCN(c2nc3cc([N+](=O)[O-])ccc3o2)CC1 | – | – | < 4.70 | < 4.70 | – | – | – | inhibition (INH) [13]: Not Active
O=[N+]([O-])c1ccc2oc(NCCN3CCCC3)nc2c1 | – | – | 5.53 | 5.79 | – | – | – | inhibition (INH) [13]: Not Active
Clc1ccc2c(Nc3ccc(NCCN4CCOCC4)nc3)ccnc2c1 | – | – | – | – | – | – | – | Ratio IC50 (Plasmodium falciparum [9]): 1.78
Clc1ccc2c(Nc3ccc4sc(NCCN5CCCC5)nc4c3)ccnc2c1 | – | – | – | – | – | – | – | Ratio IC50 (Plasmodium falciparum [9]): 1.17
CCN(CC)c1nc2cc(Nc3ccnc4cc(Cl)ccc34)ccc2o1 | 3.64 | 4.29 | 5.86 | 6.29 | 2.69 | 448 | 4.78 | –
Clc1ccc2c(Nc3ccc(NCCN4CCCC4)nc3)ccnc2c1 | – | – | – | – | – | – | – | Ratio IC50 (Plasmodium falciparum [9]): 4.38
CCN(CC)c1nc2cc([N+](=O)[O-])ccc2o1 | – | – | < 4.70 | < 4.70 | – | – | – | inhibition (INH) [13]: Not Active

Compound | pIC50 (CHO) | pIC50 [2] | pIC50 (Plasmodium falciparum [3]) | pIC50 (Plasmodium falciparum [5]) | Ratio IC50 (Plasmodium falciparum [6]) | selectivity ratio [7] | logP [8] | also measured
CCNc1nc2cc(Nc3ccnc4cc(Cl)ccc34)ccc2o1 | – | 4.10 | – | 6.33 | 2.15 | – | 3.75 | remaining at 0.5 h [1]: 81%; Ratio IC50 (Plasmodium falciparum [9]): 1.88; Stability [10]: Unstable; Stability [11]: Unstable; remaining at 0.5 h [4]: 1%
Clc1ccc2c(Nc3ccc4oc(NCCN5CCCCC5)nc4c3)ccnc2c1 | 5.12 | 4.05 | 7.62 | 8.00 | 2.4 | 758 | 4.11 | remaining at 0.5 h [1]: 71%; MSD (Plasmodium berghei [14]): 27 days; remaining at 0.5 h [4]: 41%; Activity (Plasmodium berghei [15]): 99.9%
CC[C@H]1CN2CCc3cc(OC)c(OC)cc3[C@@H]2C[C@@H]1C[C@H]1NCCc2cc(OC)c(OC)cc21 [EMETINE] | 6.98 | – | – | – | – | – | – | –
Clc1ccc2c(Nc3ccc4oc(NCc5ccccn5)nc4c3)ccnc2c1 | < 3.62 | 3.97 | 6.05 | 6.39 | 2.17 | – | – | –
Clc1ccc2c(Nc3ccc4oc(NCCCN5CCOCC5)nc4c3)ccnc2c1 | 4.86 | 4.10 | 7.10 | 7.41 | 2.05 | 351 | 3.09 | remaining at 0.5 h [1]: 27%; remaining at 0.5 h [4]: 26%
COCCc1nc2cc(Nc3ccnc4cc(Cl)ccc34)ccc2o1 | – | – | 5.68 | 5.96 | 1.93 | – | 3.11 | –
Clc1ccc2oc(N3CCN(c4ccccc4)CC3)nc2c1 | – | – | < 4.70 | < 4.70 | – | – | – | inhibition (INH) [13]: Not Active
O=[N+]([O-])c1ccc2oc(NCCc3ccccn3)nc2c1 | – | – | < 4.70 | < 4.70 | – | – | – | inhibition (INH) [13]: Not Active
CCN(CC)CCCNc1nc2cc(Nc3ccnc4cc(Cl)ccc34)ccc2o1 | 5.20 | 3.78 | 7.07 | 7.85 | 6.07 | 455 | 4.12 | remaining at 0.5 h [1]: 70%; remaining at 0.5 h [4]: 70%
CN1CCN(Nc2nc3cc(Nc4ccnc5cc(Cl)ccc45)ccc3o2)CC1 | 3.91 | 4.13 | 6.62 | 6.84 | 1.67 | 849 | 2.6 | –
Clc1cccc(N2CCN(c3nc4cc(Nc5ccnc6cc(Cl)ccc56)ccc4o3)CC2)c1 | 3.76 | 4.61 | 6.39 | 6.69 | 2.04 | 852 | 6.57 | remaining at 0.5 h [1]: 36%; remaining at 0.5 h [4]: > 99%
CN(C)Cc1nc2cc(Nc3ccnc4cc(Cl)ccc34)ccc2o1 | – | – | 6.39 | 6.67 | 1.93 | – | – | –
Clc1ccc2c(Nc3ccc4oc(NCCN5CCOCC5)nc4c3)ccnc2c1 | 3.91 | 4.10 | 6.70 | 6.97 | 1.83 | 1150 | – | –
CN1CCN(c2nc3cc(Nc4ccnc5cc(Cl)ccc45)ccc3o2)CC1 | < 3.62 | 4.14 | 7.00 | 7.29 | 1.94 | – | 3.9 | remaining at 0.5 h [1]: 61%; remaining at 0.5 h [4]: 18%
Clc1ccc2c(Nc3ccc4sc(NCCN5CCOCC5)nc4c3)ccnc2c1 | – | – | – | – | – | – | – | Ratio IC50 (Plasmodium falciparum [9]): 0.63; Ratio [12]: 1.13
Clc1ccc2c(Nc3ccc4oc(NCCc5ccccn5)nc4c3)ccnc2c1 | < 3.62 | 4.20 | 6.07 | 6.40 | 2.12 | – | 4.42 | –
Clc1ccc2c(Nc3ccc4oc(NCc5ccncc5)nc4c3)ccnc2c1 | < 3.62 | 4.03 | 5.81 | 6.20 | 2.47 | – | 4.55 | –
Clc1ccc2c(Nc3ccc4oc(N5CCN(c6ccccc6)CC5)nc4c3)ccnc2c1 | 4.54 | 4.53 | 6.06 | 6.56 | 3.19 | 105 | 6.05 | –
